From ChEMBL document CHEMBL2146441, “2,6-Disubstituted imidazo[2,1-b][1,3,4]thiadiazoles: search for anticancer agents” (2012)

Tests used:
Assay type in all cases: functional
BT-549 = test: Cytotoxicity against human BT549 cells assessed as cell growth at 10^-8 M after 48 hrs by SRB assay; conditions: BT-549, 48 h, read-out: Activity
Method in brief: (§1)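 NCI-60 screen: lines kept in RPMI 1640 with 5% FBS, seeded at 5000–40,000 cells/well by doubling time, preincubated 24 h at 37 °C in 5% CO2. Time-zero plates TCA-fixed at drug addition. DMSO stocks diluted in medium, 48 h exposure. Fixation in cold TCA (final 10% adherent, 16% suspension), 0.4% SRB stain, solubilised in 10 mM Tris base, A515. Percent growth computed against control and time-zero.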

Malme-3M [1] = test: Cytotoxicity against human MALME-3M cells assessed as cell growth at 10^-4 M after 48 hrs by SRB assay; conditions: read-out: Activity
SN12C = test: Cytotoxicity against human SN12C cells assessed as cell growth at 10^-7 M after 48 hrs by SRB assay; conditions: read-out: Activity
MDA-MB-435 = test: Cytotoxicity against human MDA-MB-435 cells assessed as cell growth at 10^-5 M after 48 hrs by SRB assay; conditions: MDA-MB-435, 48 h, read-out: Activity
HL-60 = test: Growth inhibition of human HL60 cells after 48 hrs by SRB assay; conditions: HL-60, 48 h
Method in brief: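 Leukemia suspension lines grown in RPMI 1640 with 5% FBS, seeded at 5000–40,000 cells/well, and preincubated 24 h at 37 °C, 5% CO2. Compound, stocked in DMSO, given either once at 10^-5 M or at five 10-fold dilutions for 48 h. Settled cells fixed with 80% TCA (final 16%), stained with SRB, and read at 515 nm. GI50 calculated against time-zero and control growth.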

ACHN = test: Cytotoxicity against human ACHN cells assessed as cell growth at 10^-8 M after 48 hrs by SRB assay; conditions: read-out: Activity; method in brief: as §1
SF-295 = test: Cytotoxicity against human SF295 cells assessed as cell growth at 10^-4 M after 48 hrs by SRB assay; conditions: SF-295, 48 h, read-out: Activity
SK-MEL-28 = test: Cytotoxicity against human SK-MEL-28 cells assessed as cell growth at 10^-7 M after 48 hrs by SRB assay; conditions: SK-MEL-28, 48 h, read-out: Activity
T47D [2] = test: Cytotoxicity against human T47D cells assessed as cell growth at 10^-4 M after 48 hrs by SRB assay; conditions: read-out: Activity
CAKI-1 = test: Cytotoxicity against human Caki1 cells assessed as cell growth at 10^-5 M after 48 hrs by SRB assay; conditions: CAKI-1, 48 h, read-out: Activity; method in brief: as §1
Malme-3M [3] = test: Cytotoxicity against human MALME-3M cells assessed as cell growth at 10^-6 M after 48 hrs by SRB assay; conditions: read-out: Activity
NCI-H322M [4] = test: Cytotoxicity against human NCI-H322M cells assessed as cell growth at 10^-7 M after 48 hrs by SRB assay; conditions: read-out: Activity
HCT-15 [5] = test: Cytotoxicity against human HCT15 cells assessed as cell growth at 10^-4 M after 48 hrs by SRB assay; conditions: HCT-15, 48 h, read-out: Activity
Method in brief: (§2)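 NCI-60 five-dose screen. Cells were grown in RPMI 1640 with 5% FBS and seeded at 5000–40,000 cells/well according to doubling time. They were pre-incubated 24 h at 37 °C in 5% CO₂, and time-zero (Tz) plates were TCA-fixed at drug addition. Five 10-fold dilutions of DMSO stock were applied for 48 h. Read-out was SRB staining, 515 nm absorbance, with percent growth calculated versus Tz and untreated control.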

T47D [6] = test: Cytotoxicity against human T47D cells assessed as cell growth at 10^-6 M after 48 hrs by SRB assay; conditions: read-out: Activity
PC-3 = test: Cytotoxicity against human PC3 cells assessed as cell growth at 10^-4 M after 48 hrs by SRB assay; conditions: PC-3, 48 h, read-out: Activity
SNB-19 = test: Cytotoxicity against human SNB19 cells assessed as cell growth at 10^-8 M after 48 hrs by SRB assay; conditions: SNB-19, 48 h, read-out: Activity
SW-620 = test: Cytotoxicity against human SW620 cells assessed as cell growth at 10^-5 M after 48 hrs by SRB assay; conditions: SW-620, 48 h, read-out: Activity
COLO = test: Cytotoxicity against human COLO […] cells assessed as cell growth at 10^-5 M after 48 hrs by SRB assay; conditions: read-out: Activity; method in brief: as §1
OVCAR-5 = test: Cytotoxicity against human OVCAR5 cells assessed as cell growth at 10^-7 M after 48 hrs by SRB assay; conditions: OVCAR-5, 48 h, read-out: Activity
HCT-15 [7] = test: Growth inhibition of human HCT15 cells after 48 hrs by SRB assay; conditions: HCT-15, 48 h; for CC50: read-out: LC50 (the source's name)
Method in brief: (§3)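 Adherent NCI-60 lines grown in RPMI 1640 with 5% FBS, seeded at 5000–40,000 cells/well, and preincubated 24 h at 37 °C, 5% CO2. Compound, stocked in DMSO, given either once at 10^-5 M or at five 10-fold dilutions for 48 h. Cells fixed with cold TCA (final 10%), stained with 0.4% SRB, and read at 515 nm. GI50 taken as 50% reduction in net protein increase versus time-zero and control plates.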

NCI-H322M [8] = test: Cytotoxicity against human NCI-H322M cells assessed as cell growth at 10^-8 M after 48 hrs by SRB assay; conditions: read-out: Activity
TK-10 = test: Cytotoxicity against human TK10 cells assessed as cell growth at 10^-6 M after 48 hrs by SRB assay; conditions: TK-10, 48 h, read-out: Activity
SF-539 = test: Cytotoxicity against human SF539 cells assessed as cell growth at 10^-5 M after 48 hrs by SRB assay; conditions: SF-539, 48 h, read-out: Activity
RXF 393 = test: Cytotoxicity against human RXF393 cells assessed as cell growth at 10^-4 M after 48 hrs by SRB assay; conditions: RXF 393, 48 h, read-out: Activity
SNB-75 = test: Growth inhibition of human SNB75 cells after 48 hrs by SRB assay; conditions: SNB-75, 48 h; method in brief: as §3
SK-OV-3 = test: Cytotoxicity against human SKOV3 cells assessed as cell growth at 10^-4 M after 48 hrs by SRB assay; conditions: SK-OV-3, 48 h, read-out: Activity
NCI-H522 = test: Cytotoxicity against human NCI-H522 cells assessed as cell growth at 10^-4 M after 48 hrs by SRB assay; conditions: NCI-H522, 48 h, read-out: Activity
IGROV-1 = test: Cytotoxicity against human IGROV1 cells assessed as cell growth at 10^-8 M after 48 hrs by SRB assay; conditions: IGROV-1, 48 h, read-out: Activity
HCC 2998 = test: Cytotoxicity against human HCC2998 cells assessed as cell growth at 10^-7 M after 48 hrs by SRB assay; conditions: HCC 2998, 48 h, read-out: Activity; method in brief: as §2

| Structure (SMILES) | growth at 0.01 µM (BT-549) | growth at 100 µM (Malme-3M [1]) | growth at 0.1 µM (SN12C) | growth at 10 µM (MDA-MB-435) | GI50 (HL-60) | LC50 (HL-60) | TGI (HL-60) | growth at 0.01 µM (ACHN) | growth at 100 µM (SF-295) | growth at 0.1 µM (SK-MEL-28) | growth at 100 µM (T47D [2]) | growth at 10 µM (CAKI-1) | growth at 1 µM (Malme-3M [3]) | growth at 0.1 µM (NCI-H322M [4]) | growth at 100 µM (HCT-15 [5]) | growth at 1 µM (T47D [6]) | growth at 100 µM (PC-3) | growth at 0.01 µM (SNB-19) | growth at 10 µM (SW-620) | growth at 10 µM (COLO) | other results |
| --- | --- | --- | --- | --- | --- | --- | --- | --- | --- | --- | --- | --- | --- | --- | --- | --- | --- | --- | --- | --- | --- |
| COc1ccc(-c2nn3cc(-c4ccc(O)cc4O)nc3s2)cc1 | 94% | -28% | 93% | 14% | 3.86 µM | > 100 µM | 37.4 µM | 103% | -13% | 92% | -20% | 8% | 61% | 83% | 4% | 71% | 1% | 93% | 26% | 35% | growth at 0.1 µM (OVCAR-5): 90%; GI50 (HCT-15 [7]): 5.13 µM; TGI (HCT-15 [7]): > 100 µM; CC50 (HCT-15 [7]): > 100 µM; growth at 0.01 µM (NCI-H322M [8]): 89%; growth at 1 µM (TK-10): 101%; growth at 10 µM (SF-539): -82%; growth at 100 µM (RXF 393): -63%; GI50 (SNB-75): 0.331 µM; TGI (SNB-75): 2.17 µM; growth at 100 µM (SK-OV-3): -50%; growth at 100 µM (NCI-H522): -23%; growth at 0.01 µM (IGROV-1): 96%; growth at 0.1 µM (HCC 2998): 94% |
| COc1ccc(-c2nn3cc(-c4cccc(N)c4)nc3s2)cc1 | 102% | -66% | 91% | 11% | 1.77 µM | > 100 µM | 37.7 µM | 106% | -27% | 95% | -14% | 2% | 71% | 95% | 1% | 57% | -22% | 96% | 40% | 42% | growth at 0.1 µM (OVCAR-5): 103%; GI50 (HCT-15 [7]): 5.26 µM; TGI (HCT-15 [7]): > 100 µM; CC50 (HCT-15 [7]): > 100 µM; growth at 0.01 µM (NCI-H322M [8]): 100%; growth at 1 µM (TK-10): 118%; growth at 10 µM (SF-539): -11%; growth at 100 µM (RXF 393): -90%; GI50 (SNB-75): 1.07 µM; TGI (SNB-75): 4.87 µM; CC50 (SNB-75; read-out: LC50 (the source's name)): > 100 µM; growth at 100 µM (SK-OV-3): -68%; growth at 100 µM (NCI-H522): -76%; growth at 0.01 µM (IGROV-1): 102%; growth at 0.1 µM (HCC 2998): 96% |
